# What was measured:
# SH-SY5Y cells [1] = experiment: MTS-based cell survival assay; design: species or system human
# Cav2 VGCCs = conditions: cited from earlier work
# cdk = conditions: cited from earlier work
# Cav2.1 VGCC = experiment: Whole-cell perforated patch clamp of Cav2.1 current; assay type: cell-based
# cdk2 = cdk2 (Homo sapiens, UniProt P24941); experiment: kinaseseeker kinase assay; assay type: binding; conditions: 2 μM
# Procedure, shortened: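 Cell-free luminescent probe-displacement binding assay in rabbit reticulocyte lysate. Compound (2 μM) or DMSO control was incubated 30 min at room temperature, then 1 h with a kinase-specific probe. Luminescence was read, and values expressed as percent kinase activity remaining.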
# cdk5 = cdk5 (Homo sapiens, UniProt Q00535); experiment: kinaseseeker kinase assay; assay type: binding; conditions: 2 μM
# [2] = tested on: rectifying outward current in HEK293 cells; experiment: Contaminating rectifying outward current during voltage steps in patch clamp; assay type: cell-based; conditions: 50 μM; mean ± SEM, n = 7; across all voltages tested
# SH-SY5Y cells [3] = conditions: ref Tarr et al., 2014; cited from earlier work
# [4] = ref Liang et al., 2012, Tarr et al., 2013
# Chain of cdk5 (Q00535 whole entry, species assumed): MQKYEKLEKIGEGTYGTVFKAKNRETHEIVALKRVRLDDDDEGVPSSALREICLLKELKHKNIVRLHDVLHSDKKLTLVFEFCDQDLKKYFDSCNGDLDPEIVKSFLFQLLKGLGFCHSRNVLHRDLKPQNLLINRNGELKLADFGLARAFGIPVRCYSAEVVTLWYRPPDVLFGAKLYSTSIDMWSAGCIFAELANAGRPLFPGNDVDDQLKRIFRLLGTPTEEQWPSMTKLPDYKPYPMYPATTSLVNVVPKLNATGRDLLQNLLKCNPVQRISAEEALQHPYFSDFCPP
smiles,measurement,setting,value
"CC[C@H](CO)Nc1nc(NCc2ccccc2)c2ncn(C(C)C)c2n1 [(R)-roscovitine, reference compound]",Concentrations giving a significant decrease in cell survival,SH-SY5Y cells [1]; 24 h exposure,≥ 10 µM
CC[C@@H](CO)Nc1nc(NCc2ccccc2)c2ncn(C(C)C)c2n1 [(S)-roscovitine],Concentration needed for VGCC agonist activity,"Cav2 VGCCs; ref Buraei and Elmslie, 2008",above 500 μM
same,Lower affinity than (R)-roscovitine (VGCC agonist activity),"Cav2 VGCCs; ref Buraei and Elmslie, 2008",20 fold
same,"Potency as cdk inhibitor, less than (R)-roscovitine","cdk; ref De Azevedo et al., 1997",2 fold
CCCn1cnc2c(NCc3ccc(C)s3)nc(N[C@H](CC)CO)nc21 [GV-58],Depolarization time to 50% of maximal effects on tail current integral,"Cav2.1 VGCC; 50 μM continuously present, steps to +20 mV of 1–100 msec",2 to 4 ms
same,Shift of voltage-dependence of activation curves (peak tail current),"Cav2.1 VGCC; 50 μM, 20 msec steps from −100 mV",did not show any shift
same,Shift to the left of IV plots (peak current during step),"Cav2.1 VGCC; 50 μM, 20 msec steps from −100 mV, ascribed to contaminating outward current",~10 mV
same,Tail current decay (slow deactivation) time constant,"Cav2.1 VGCC; 50 μM, tail current at −60 mV after 200 msec step to +60 mV",9.16 ± 0.706 ms
same,Reduction of cdk2 activity,cdk2,0–15%
same,Reduction of cdk5 activity,cdk5,10–20%
same,Effect on cell survival at 50 μM,"SH-SY5Y cells [1]; 50 μM, 24 h",no significant effects on cell survival
same,Effect on cell survival,"SH-SY5Y cells [1]; 24 h exposure, 0.1–100 μM, normalized to vehicle","little or no effect on cell survival, even up to 100 μM"
same,Increase in rectifying current amplitude,[2],70 ± 10%
same,Decrease in cell survival at 100 μM,SH-SY5Y cells [3],8%
same,Higher potency and efficacy for Cav2 VGCCs than (R)-roscovitine,Cav2 VGCCs; [4],4 fold
same,Reduction in cdk activity versus the parent molecule (R)-roscovitine,cdk; [4],greater than 20 fold

# Reference: publication PMC5820137 (Neuropharmacology, 2017)
